# Experimental data taken from the EternaBench riboswitch data.
# What was measured:
# MS2 coat protein [1] = assay: apparent Kd, MS2 coat protein; higher = weaker binding; RNA-MaP array
# Summary of the method: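 Apparent Kd was taken as the median of binding curves fitted cluster by cluster. The designed RNAs were made by transcription of sequenced DNA templates on an Illumina sequencing chip and exposed to fluorescently labeled MS2 coat protein (1.5 nM to 3 μM) at room temperature, with or without input ligand, for 0.8–1.5 h at the lowest and 10–20 min at the highest concentrations. Any design measured on fewer than 10 clusters was left out.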
# MS2 coat protein [2] = assay: apparent Kd, MS2 coat protein; higher = weaker binding; RNA-MaP array; FMN 200 µM where present
# Summary of the method: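 On Illumina sequencing-chip clusters, designs were transcribed by stalled E. coli RNA polymerase and titrated with SNAP-549-labelled MS2 coat protein (0.7 or 1.5 nM, doubling to 3 µM), without and then with constant ligand, in 100 mM Tris-HCl pH 7.5, 80 mM KCl, 4 mM MgCl2, BSA, DTT, yeast tRNA and Tween-20. Apparent Kd is the median of filtered per-cluster curve fits to green signal normalised to red-channel RNA signal and control-cluster median Fmax.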
# [3] = designed as: ON switch for flavin mononucleotide, no ligand
# [4] = ligand present: flavin mononucleotide, designed as: ON switch for flavin mononucleotide
# [5] = designed as: OFF switch for flavin mononucleotide, no ligand
# [6] = ligand present: flavin mononucleotide, designed as: OFF switch for flavin mononucleotide
sequence,measurement,setting,value
UUUCUGUUACAGAAGGGAAGGAAACAUGAGGAUCACCCAUGUCCACGCCGUUUACAUUCGGCCGUUCAGGAUAUGUCAUAUUGA,apparent Kd,MS2 coat protein [1]; [3],23.1 nM
same,apparent Kd,MS2 coat protein [1]; [4],17 nM
CAGGCUUUCAAGAAGGACCUGGUAACAUCAGUGGUAGGAUAUUGGUUAAGCUUGGCUUGACAUGAGGAUCACCCAUGUGGCGUA,apparent Kd,MS2 coat protein [1]; [3],47.4 nM
same,apparent Kd,MS2 coat protein [1]; [4],11.4 nM
AGAUCCGGCGUGAGGAUAUAGCAAGCAACUAACGACUAGAAGGCACAUGAGGAUCACCCAUGUCUGUUACACUA,apparent Kd,MS2 coat protein [1]; [5],12.1 nM
same,apparent Kd,MS2 coat protein [1]; [6],36.7 nM
CGGUUACAUGAGGAUCACCCAUGUUCCAUGGUUGAAGGAUAUGGCGACGGCGCGUGGGUACCAGAAGGUCAGGCAC,apparent Kd,MS2 coat protein [1]; [3],26 nM
same,apparent Kd,MS2 coat protein [1]; [4],19.6 nM
UACCGAGGGACAGGAUAUUGAGCAUGCCUCGCCCAAGAAGGGUCUUCUGGAGUGACUUAUAACAUGAGGAUCACCCAUGUGAUC,apparent Kd,MS2 coat protein [1]; [5],410 nM
same,apparent Kd,MS2 coat protein [1]; [6],262 nM
AAUGUAUGUUAGGAUAUGGCCACGGCGAGGGACCCAGAAGGAACCACAUGAGGAUCACCCAUGUAAAAUAUGGA,apparent Kd,MS2 coat protein [1]; [5],20.3 nM
same,apparent Kd,MS2 coat protein [1]; [6],16.4 nM
UAGGAUCAAGUAGGAUAUGUAGAACGGCUUUGUACAGAAGGACUAGUACAUGAGGAUCACCCAUGUUAGGGUACCUCUAAGGCA,apparent Kd,MS2 coat protein [1]; [6],198 nM
UGACCGUUAAUAGGAUAUGUUCUCUUCCACAUGAGGAUCACCCAUGUAAACUAUUGUGAAACUGGACAGAAGGAUUAAACAUUG,apparent Kd,MS2 coat protein [1]; [5],17.1 nM
same,apparent Kd,MS2 coat protein [1]; [6],14.1 nM
GCAUGACAUGAGGAUCACCCAUGUGAAUUGUAGGAAGGAUAUAAUACUUGAUCCGCUGUCUUAGAAGGUCCAUAAU,apparent Kd,MS2 coat protein [1]; [3],28.6 nM
same,apparent Kd,MS2 coat protein [1]; [4],19.6 nM
GGAAGCUCCUUGAGACAUGAGGAUCACCCAUGUGCCAUUCCGAGAAGGUAGACUGGACGAGAGGCUAAGGAUAUCGGCGCGCUC,apparent Kd,MS2 coat protein [1]; [5],16.7 nM
same,apparent Kd,MS2 coat protein [1]; [6],15.6 nM
AAUCUGAUUGCGGCCGCCACUAAUUUUCCAUGAGUAUUGCAAUUACAUGAGGAUCACCCAUGUCAUAGGACCGGGCAUGACAUCU,apparent Kd,"MS2 coat protein [1]; designed as: ON switch for tryptophan, no ligand",303 nM
same,apparent Kd,"MS2 coat protein [1]; ligand present: tryptophan, designed as: ON switch for tryptophan",240 nM
AAACGAGAGACAGAUACCAGCGCAGGAACGGAGUAUGGUGACAUGAGGAUCACCCAUGUGCGCCCUUGGCAGCUGAGCCGUAUUG,apparent Kd,"MS2 coat protein [1]; designed as: OFF switch for theophylline, no ligand",27.9 nM
same,apparent Kd,"MS2 coat protein [1]; ligand present: theophylline, designed as: OFF switch for theophylline",171 nM
UCAGAAAGAUAGGACCUACAUGAGGAUCACCCAUGUUGCUGUAGAAGGUGCCGUGCCAUCGUGAGCAAGGAUAUACCGAUAUGG,apparent Kd,MS2 coat protein [1]; [5],22.6 nM
same,apparent Kd,MS2 coat protein [1]; [6],15.8 nM
AAAUGUGUAUAGGAUAUCUUGACCCACGCAUUCAGAGAAGGAUACACAUGAGGAUCACCCAUGUUGAGACGGAA,apparent Kd,MS2 coat protein [1]; [5],15.5 nM
same,apparent Kd,MS2 coat protein [1]; [6],43.9 nM
AAAUUACGUAAGAAGGCCAUAGGAACUGAAGCAAGCUCGACGACACAUGAGGAUCACCCAUGUCUGGAGGAUAUUAUGAUAUCU,apparent Kd,MS2 coat protein [1]; [3],10.3 nM
same,apparent Kd,MS2 coat protein [1]; [4],9.64 nM
AAAUGGACGGCAGGAUAUGGACAAGGAAUAUUACCAGAAGGGCCCUAAUGCUCAUACAUGAGGAUCACCCAUGUUGUAAUCAAU,apparent Kd,MS2 coat protein [1]; [5],17.8 nM
same,apparent Kd,MS2 coat protein [1]; [6],12.7 nM
ACGUAGGGCUAGAAGGCUCUAACAAGGUGCCCAUAAAAUAACAUGAGGAUCACCCAUGUUAGUAGAGAGGAUAUAGACUCAUGU,apparent Kd,MS2 coat protein [1]; [5],18.4 nM
same,apparent Kd,MS2 coat protein [1]; [6],19.3 nM
GUUUUCAAGUCGGCCGCCACUGAUACAAUCCUCACCGGUUCACAUGAGGAUCACCCAUGUUCGCUCAGGACCGGGACCUUCUGUG,apparent Kd,"MS2 coat protein [1]; designed as: OFF switch for tryptophan, no ligand",127 nM
same,apparent Kd,"MS2 coat protein [1]; ligand present: tryptophan, designed as: OFF switch for tryptophan",108 nM
ACUAUACGAGGAUAUACUGACGGGCCUCAGGCGUCCAUCAGACAUGAGGAUCACCCAUGUAGAAGGCGUAUACU,apparent Kd,MS2 coat protein [2]; [5],85.5 nM
same,apparent Kd,MS2 coat protein [2]; [6],196 nM
GGCGUUGAAGGAUAUUGAUAUCCGGACAUGAGGAUCACCCAUGUGAGACAUACUUAUAUGCGAGAAGGUCAGGCCC,apparent Kd,MS2 coat protein [2]; [5],160 nM
same,apparent Kd,MS2 coat protein [2]; [6],139 nM
GGGUACAUCGGAGGAUAUCAUGUAAAUACAUGAGGAUCACCCAUGUCGAUGGAGACUUCGGAGAUUGAGAAGGCCGAUGUACCG,apparent Kd,MS2 coat protein [2]; [3],434 nM
same,apparent Kd,MS2 coat protein [2]; [4],27.8 nM
UACAUUUAACAGAAGGCGUUUAUAUAUAACUUACGAGGAUAUGUAUAACAUGAGGAUCACCCAUGUAACAUGGAGAGAAUAUCU,apparent Kd,MS2 coat protein [2]; [3],43.1 nM
same,apparent Kd,MS2 coat protein [2]; [4],26.6 nM
UAAUAUAUACAAGGAUAUCAAUUAUAUACACAUCCUACAUGAGGAUCACCCAUGUUUUAUUUUUUUGAGAAGGUGUAUUGUCGG,apparent Kd,MS2 coat protein [2]; [3],20.4 nM
same,apparent Kd,MS2 coat protein [2]; [4],29.1 nM
